Assay [1] has as its system Nucleic Acid. The assay can be described thus: Protection against bleomycin-iron complex-induced DNA damage using EDTA after 1 hr by thiobarbituric acid method. The format is nucleic-acid assay. Put shortly: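 Bleomycin DNA-damage assay, 1.0 ml final: DNA 0.2 mg/ml, bleomycin 0.05 mg/ml, FeCl₃ 0.025 mM, MgCl₂ 5 mM, KH₂PO₄–KOH pH 7.0 30 mM, sample 0.1 mg/ml in MeOH (ascorbic acid 0.24 mM reference). 37 °C for 1 h; stopped with EDTA; TBA plus HCl, 80 °C 15 min; absorbance read. Three experiments, mean ± S.E.M.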

The test system of assay [2] is WI-38. Put plainly: Cytotoxicity against human WI38 cells after 96 hrs by MTT assay. The format is cell-based. The following applies: WI-38, 96 h. A digest of the protocol:
(§1)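 Cells from ATCC, batch cultured 10 d, seeded at 10 × 10³ cells/well in RPMI-1640 with fetal bovine serum, attached 24 h at 37 °C, 5% CO₂. Serum-free medium, then test samples at final 1000, 500, 200, 100, 50, 20, 10 (DMSO ≤1% v/v); 96 h incubation. Formazan read-out against untreated controls; 5-fluorouracil positive control; IC50 from dose–response curve.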

Assay [3] deals with MCF7. Put plainly: Cytotoxicity against human MCF7 cells after 96 hrs by MTT assay. It is filed as functional, cell-based. Particulars: MCF7, 96 h. A digest of the protocol: as §1
In assay [4] the test system is Vero. The assay can be described thus: Cytotoxicity against african green monkey Vero cells after 96 hrs by MTT assay. It is filed as cell-based. The following applies: Chlorocebus sabaeus. A digest of the protocol: as §1
For assay [5], the system named is HepG2. Put plainly: Cytotoxicity against human HepG2 cells after 96 hrs by MTT assay. It is filed as functional, cell-based. The following applies: HepG2, 96 h. A digest of the protocol:
as §1

Converted amounts (≈) assume the structure as drawn. The source made the active and inactive calls. No cut-off for these calls is given here.

On to `N#CCc1nnc(NC(=O)c2ccccc2)o1`, for which the result in assay [1] was Active. The IC50 turned out to be 24.4 µg/mL (≈ 107 µM) in assay [2], 39.2 µg/mL (≈ 172 µM) in assay [3], 30.3 µg/mL (≈ 133 µM) in assay [4] and 21.2 µg/mL (≈ 92.9 µM) in assay [5].
In assay [2], `O=c1[nH]cc(F)c(=O)[nH]1` [FLUOROURACIL] displayed an IC50 of 3.2 µg/mL (≈ 24.6 µM).
As for `Cc1c(/C=c2/c(=O)s/c(=C(\C#N)c3nnc(NC(=O)c4ccccc4)o3)n2-c2ccccc2)c(=O)n(-c2ccccc2)n1C`, the IC50 in assay [2] stood at 175 µg/mL (≈ 291 µM); in assay [3] it was 167 µg/mL (≈ 277 µM); in assay [4] it was 170 µg/mL (≈ 282 µM); in assay [5] it was 146 µg/mL (≈ 242 µM).
On the same counts, the results for `N#C/C(=C(\S)Nc1ccccc1)c1nnc(NC(=O)c2ccccc2)o1` are 84.6 µg/mL (≈ 233 µM), 77.5 µg/mL (≈ 213 µM), 82.4 µg/mL (≈ 227 µM) and 100 µg/mL (≈ 276 µM).
On the same counts, the results for `COc1ccc(/C=C(/C#N)c2nnc(NC(=O)c3ccccc3)o2)cc1` are 71.2 µg/mL (≈ 206 µM), 49.9 µg/mL (≈ 144 µM), 95.6 µg/mL (≈ 276 µM) and 69.5 µg/mL (≈ 201 µM).
With `CC(=O)c1sc(Nc2ccccc2)c(-c2nnc(NC(=O)c3ccccc3)o2)c1N`, the IC50 came to 84.6 µg/mL (≈ 202 µM) in assay [2], 75.5 µg/mL (≈ 180 µM) in assay [3], 76.4 µg/mL (≈ 182 µM) in assay [4] and 70.2 µg/mL (≈ 167 µM) in assay [5].
For `N#C/C(=C1\SC(=O)CN1c1ccccc1)c1nnc(NC(=O)c2ccccc2)o1` the same measures were 52.4 µg/mL (≈ 130 µM), 69.2 µg/mL (≈ 172 µM), 50.3 µg/mL (≈ 125 µM) and 51.2 µg/mL (≈ 127 µM).
For `Nc1c(C(=O)c2ccccc2)sc(Nc2ccccc2)c1-c1nnc(NC(=O)c2ccccc2)o1` the same measures were 89.6 µg/mL (≈ 186 µM), 100 µg/mL (≈ 209 µM), 101 µg/mL (≈ 209 µM) and 90.7 µg/mL (≈ 188 µM).
For `Nc1nn(-c2ccccc2)c(Nc2ccccc2)c1-c1nnc(NC(=O)c2ccccc2)o1` the same measures were 90.5 µg/mL (≈ 207 µM), 99.1 µg/mL (≈ 227 µM), 98.8 µg/mL (≈ 226 µM) and 98.7 µg/mL (≈ 226 µM).
Consider `CS/C(Nc1ccccc1)=C(\C#N)c1nnc(NC(=O)c2ccccc2)o1`, for which the IC50 in assay [2] came out at 98.7 µg/mL (≈ 262 µM); in assay [3] it was 107 µg/mL (≈ 284 µM); in assay [4] it was 132 µg/mL (≈ 351 µM); in assay [5] it was 125 µg/mL (≈ 332 µM).
On the same counts, the results for `N#C/C(=C/c1cn(-c2ccccc2)nc1-c1ccccc1)c1nnc(NC(=O)c2ccccc2)o1` are 24.1 µg/mL (≈ 52.6 µM), 37.4 µg/mL (≈ 81.6 µM), 39.6 µg/mL (≈ 86.4 µM) and 38.1 µg/mL (≈ 83.1 µM).
On the same counts, the results for `O=C(Nc1nnc(-c2nc3c(ccc4ccccc43)oc2=O)o1)c1ccccc1` are 181 µg/mL (≈ 470 µM), 222 µg/mL (≈ 577 µM), 189 µg/mL (≈ 492 µM) and 190 µg/mL (≈ 494 µM).
For the compound `N#C/C(c1nnc(NC(=O)c2ccccc2)o1)=c1\sc(=O)/c(=C/c2cn(-c3ccccc3)nc2-c2ccccc2)n1-c1ccccc1`, the IC50 in assay [2] turned out to be 340 µg/mL (≈ 537 µM); in assay [3], 411 µg/mL (≈ 648 µM); in assay [4], 257 µg/mL (≈ 405 µM); in assay [5], 250 µg/mL (≈ 395 µM).
With `O=C(Nc1nnc(-c2nc3ccc4ccccc4c3oc2=O)o1)c1ccccc1`, the IC50 in assay [2] worked out at 90.9 µg/mL (≈ 237 µM); in assay [3], 96.9 µg/mL (≈ 252 µM); in assay [4], 95.4 µg/mL (≈ 248 µM); in assay [5] it was 111 µg/mL (≈ 290 µM).
For `Nc1n[nH]c(Nc2ccccc2)c1-c1nnc(NC(=O)c2ccccc2)o1` the same measures were 38.4 µg/mL (≈ 106 µM), 38.3 µg/mL (≈ 106 µM), 36.3 µg/mL (≈ 100 µM) and 33.7 µg/mL (≈ 93.3 µM).
Take `CC1=CS/C(=C(\C#N)c2nnc(NC(=O)c3ccccc3)o2)N1c1ccccc1`: the outcome in assay [1] was Active. Moreover, the IC50 was 17.3 µg/mL (≈ 43.1 µM) in assay [2], 25.8 µg/mL (≈ 64.3 µM) in assay [3], 15.8 µg/mL (≈ 39.4 µM) in assay [4] and 12.4 µg/mL (≈ 30.9 µM) in assay [5].
On to `NC1=Nn2c(nnc2NC(=O)c2ccccc2)C1`, for which the half-maximal inhibitory concentration (IC50) in assay [2] was determined as 65 µg/mL (≈ 268 µM); in assay [3], 66.8 µg/mL (≈ 276 µM); in assay [4], 69.8 µg/mL (≈ 288 µM); in assay [5], 65.6 µg/mL (≈ 271 µM).
For `O=C(Nc1nnc(-c2cc3ccccc3oc2=O)o1)c1ccccc1`, the IC50 in assay [2] was found to be 35.8 µg/mL (≈ 107 µM); in assay [3], 32.6 µg/mL (≈ 97.8 µM); in assay [4] it was 34.5 µg/mL (≈ 104 µM); in assay [5], 35.6 µg/mL (≈ 107 µM).

These data come from ChEMBL document CHEMBL1932913, “Synthesis and antitumor evaluation of some new 1,3,4-oxadiazole-based heterocycles” (Eur J Med Chem, 2012).
